Laboratory results: ChEMBL document CHEMBL1131635 (J Med Chem, 1998)

target: T1, Phosphoglycerate kinase (Saccharomyces cerevisiae S288c, UniProt P00560); assay: Dissociation constant of phosphoglycerate kinase (PGK) at pH (3.0-11.0) was determined
T1 sequence (P00560 whole entry): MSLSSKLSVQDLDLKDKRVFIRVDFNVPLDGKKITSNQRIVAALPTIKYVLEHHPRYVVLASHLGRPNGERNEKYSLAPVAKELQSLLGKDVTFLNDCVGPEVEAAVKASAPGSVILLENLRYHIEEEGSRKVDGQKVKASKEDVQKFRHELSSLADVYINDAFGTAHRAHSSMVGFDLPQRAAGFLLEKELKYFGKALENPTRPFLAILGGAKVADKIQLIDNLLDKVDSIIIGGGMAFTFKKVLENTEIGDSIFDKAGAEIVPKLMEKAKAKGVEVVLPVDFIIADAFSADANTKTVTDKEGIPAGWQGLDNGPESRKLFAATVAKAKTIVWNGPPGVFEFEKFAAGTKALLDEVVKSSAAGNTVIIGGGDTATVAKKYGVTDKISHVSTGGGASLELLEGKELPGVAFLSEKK
Summary of the method: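 Free bisphosphonic acids in stirred solution were titrated from pH 11 down to pH 3 by controlled addition of 0.1 M HCl using an autotitrator with a combined glass electrode. The titration curves were plotted over pH 3–11, and successive pKa values of the phosphonic acid groups were calculated from the experimental data.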

Row | Structure (SMILES) | Kd [µM]
1 | O=C(CCCP(=O)(O)O)CP(=O)(O)O | 19
2 | O=C(CP(=O)(O)O)NCC(F)(F)P(=O)(O)O | 2
3 | O=P(O)(O)CCCCC(F)(F)P(=O)(O)O | 4
4 | O=P(O)(O)CCCCCCP(=O)(O)O | 2130
5 | O=C(CCP(=O)(O)O)CP(=O)(O)O | 2
6 | O=C(CCC(F)(F)P(=O)(O)O)C(F)(F)P(=O)(O)O | 5
7 | O=C(CCP(=O)(O)O)C(F)(F)P(=O)(O)O | 3
8 | O=C(CCCP(=O)(O)O)C(F)(F)P(=O)(O)O | 76
9 | O=P(O)(O)C(F)(F)COCC(F)(F)P(=O)(O)O | 265
10 | O=C(CP(=O)(O)O)NCCP(=O)(O)O | 675
11 | O=P(O)(O)C(F)(F)C(O)(O)C(F)(F)P(=O)(O)O | 72
12 | O=P(O)(O)C(F)(F)CCCCC(F)(F)P(=O)(O)O | 1000
13 | O=C(NCCP(=O)(O)O)C(F)(F)P(=O)(O)O | 6
